Results: ChEMBL document CHEMBL5661979, “Pharmacological inhibition of BMK1 suppresses tumor growth through promyelocytic leukemia protein” (Cancer Cell, 2010)
pIC50: −log10 of the molar value. Active and inactive are the calls of the source. The calls are words filed in the database; no cut-off is given here.

Legend:
[1] = molecular target: Interleukin-1 receptor-associated kinase 4 (Homo sapiens, UniProt Q9NWZ3); assay: Inhibition of IRAK4 in human HeLa cells lysate pre incubated for 15 mins followed by ATP acyl phosphate probe addition and measured after 10 mins by LC-MS/MS analysis; type: subcellular
Chain of Interleukin-1 receptor-associated kinase 4 (Q9NWZ3 whole entry): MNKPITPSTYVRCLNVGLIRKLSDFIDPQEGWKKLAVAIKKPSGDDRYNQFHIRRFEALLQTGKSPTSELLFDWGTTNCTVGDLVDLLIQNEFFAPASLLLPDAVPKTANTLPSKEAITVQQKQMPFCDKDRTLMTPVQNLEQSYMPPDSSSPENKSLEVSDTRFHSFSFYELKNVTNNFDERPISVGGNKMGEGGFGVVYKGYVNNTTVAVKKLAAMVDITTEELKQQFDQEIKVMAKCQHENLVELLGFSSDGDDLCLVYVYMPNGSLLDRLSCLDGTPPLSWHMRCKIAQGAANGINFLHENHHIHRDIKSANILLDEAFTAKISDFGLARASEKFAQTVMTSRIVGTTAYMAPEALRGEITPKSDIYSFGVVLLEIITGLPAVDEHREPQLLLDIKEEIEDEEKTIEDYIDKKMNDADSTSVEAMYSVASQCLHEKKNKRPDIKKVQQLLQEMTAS

[2] = molecular target: Dual specificity mitogen-activated protein kinase kinase 7 (Homo sapiens, UniProt O14733); assay: Inhibition of MAP2K7 in human HeLa cells lysate pre incubated for 15 mins followed by ADP acyl phosphate probe addition and measured after 10 mins by LC-MS/MS analysis; type: subcellular
Chain of Dual specificity mitogen-activated protein kinase kinase 7 (O14733 whole entry): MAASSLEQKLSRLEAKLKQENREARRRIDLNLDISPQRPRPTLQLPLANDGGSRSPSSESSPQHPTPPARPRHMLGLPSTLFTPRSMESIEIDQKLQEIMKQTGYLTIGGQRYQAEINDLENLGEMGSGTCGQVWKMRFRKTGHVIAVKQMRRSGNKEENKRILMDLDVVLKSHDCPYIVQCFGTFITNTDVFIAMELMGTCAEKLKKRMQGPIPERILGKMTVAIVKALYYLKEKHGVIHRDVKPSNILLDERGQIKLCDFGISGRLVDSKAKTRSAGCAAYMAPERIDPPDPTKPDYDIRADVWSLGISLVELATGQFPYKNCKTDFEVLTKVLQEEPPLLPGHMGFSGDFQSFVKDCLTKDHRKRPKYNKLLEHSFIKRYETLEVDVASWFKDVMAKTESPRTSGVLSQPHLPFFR

[3] = tested on: HeLa; assay: Antitumor activity against human HeLa cells xenografted in NOD/SCID mouse assessed as reduction tumor growth at 50 mg/kg, ip administered on day 14 post implantation measured after 28 days; type: functional, organism-based; settings: time 14.0 day
Outline: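 HeLa cells (5×10^5, in DMEM) were injected s.c. into the right flank of 6-week-old Nod/Scid mice on day 0. Dosing was 50 mg/kg i.p. twice daily, starting on day 1, 7 or 14 and continuing to day 28; controls received carrier. 6 mice per treated group. Tumors were measured every 2–3 days.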

[4] = molecular target: T1, Non-receptor tyrosine-protein kinase TNK1 (Homo sapiens) (UniProt Q13470); assay: Inhibition of TNK1 in human HeLa cells lysate at 10 uM pre incubated for 15 mins followed by ADP acyl phosphate probe addition and measured after 10 mins by LC-MS/MS analysis relative to control; type: subcellular; settings: time 25.0 min
T1 sequence (whole entry): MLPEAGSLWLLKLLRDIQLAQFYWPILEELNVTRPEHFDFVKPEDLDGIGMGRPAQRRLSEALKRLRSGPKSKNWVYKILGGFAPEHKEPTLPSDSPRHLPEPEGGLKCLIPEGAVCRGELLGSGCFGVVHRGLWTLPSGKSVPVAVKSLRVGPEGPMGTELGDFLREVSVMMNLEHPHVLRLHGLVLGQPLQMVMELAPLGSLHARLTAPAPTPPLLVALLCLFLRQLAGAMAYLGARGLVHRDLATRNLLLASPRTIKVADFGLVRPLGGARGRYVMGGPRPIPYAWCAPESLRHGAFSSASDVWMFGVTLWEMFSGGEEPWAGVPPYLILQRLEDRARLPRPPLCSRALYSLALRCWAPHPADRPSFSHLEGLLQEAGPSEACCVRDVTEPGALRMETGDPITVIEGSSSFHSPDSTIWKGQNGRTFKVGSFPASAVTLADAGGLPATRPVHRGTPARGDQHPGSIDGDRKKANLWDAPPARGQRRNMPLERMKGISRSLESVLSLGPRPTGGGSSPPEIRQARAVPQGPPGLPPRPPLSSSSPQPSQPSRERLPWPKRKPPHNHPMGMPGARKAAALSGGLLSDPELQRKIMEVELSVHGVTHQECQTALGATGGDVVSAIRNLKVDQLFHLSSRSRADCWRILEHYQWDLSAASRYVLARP

[5] = molecular target: T2, Dual specificity mitogen-activated protein kinase kinase 3 (Homo sapiens) (UniProt P46734); assay: Inhibition of MAP2K3 in human HeLa cells lysate at 2 uM pre incubated for 15 mins followed by ATP acyl phosphate probe addition and measured after 10 mins by LC-MS/MS analysis relative to control; type: subcellular; settings: time 25.0 min
T2 sequence (whole entry): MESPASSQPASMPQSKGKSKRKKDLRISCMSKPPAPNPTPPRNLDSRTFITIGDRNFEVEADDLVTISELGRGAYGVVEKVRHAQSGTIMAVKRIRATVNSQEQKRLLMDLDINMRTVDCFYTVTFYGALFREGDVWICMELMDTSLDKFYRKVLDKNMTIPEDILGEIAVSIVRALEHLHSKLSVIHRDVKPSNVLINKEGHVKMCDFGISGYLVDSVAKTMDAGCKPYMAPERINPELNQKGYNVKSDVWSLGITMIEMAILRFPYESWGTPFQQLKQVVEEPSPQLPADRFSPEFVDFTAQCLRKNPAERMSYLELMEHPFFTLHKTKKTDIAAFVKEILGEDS

[6] = molecular target: Dual specificity mitogen-activated protein kinase kinase; MEK1/2 (Homo sapiens, UniProt P36507+Q02750); assay: Inhibition of MAP2K1/MAP2K2in human HeLa cells lysate at 2 uM pre incubated for 15 mins followed by ADP acyl phosphate probe addition and measured after 10 mins by LC-MS/MS analysis relative to control; type: subcellular; settings: time 25.0 min
Chain of Dual specificity mitogen-activated protein kinase kinase; MEK1/2 (P36507 whole entry, looked up): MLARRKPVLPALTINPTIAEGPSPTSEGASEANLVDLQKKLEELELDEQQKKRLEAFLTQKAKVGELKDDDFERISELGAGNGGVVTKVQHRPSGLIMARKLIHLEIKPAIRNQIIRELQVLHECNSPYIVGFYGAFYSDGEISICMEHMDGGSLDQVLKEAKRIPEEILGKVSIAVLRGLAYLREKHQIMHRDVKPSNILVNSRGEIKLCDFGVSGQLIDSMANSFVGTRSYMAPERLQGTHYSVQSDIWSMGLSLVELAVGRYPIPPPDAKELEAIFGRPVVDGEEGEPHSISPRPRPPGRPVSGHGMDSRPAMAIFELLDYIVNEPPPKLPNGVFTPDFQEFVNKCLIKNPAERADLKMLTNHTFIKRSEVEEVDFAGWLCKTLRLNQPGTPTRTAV
Chain of Dual specificity mitogen-activated protein kinase kinase; MEK1/2 (Q02750 whole entry, looked up): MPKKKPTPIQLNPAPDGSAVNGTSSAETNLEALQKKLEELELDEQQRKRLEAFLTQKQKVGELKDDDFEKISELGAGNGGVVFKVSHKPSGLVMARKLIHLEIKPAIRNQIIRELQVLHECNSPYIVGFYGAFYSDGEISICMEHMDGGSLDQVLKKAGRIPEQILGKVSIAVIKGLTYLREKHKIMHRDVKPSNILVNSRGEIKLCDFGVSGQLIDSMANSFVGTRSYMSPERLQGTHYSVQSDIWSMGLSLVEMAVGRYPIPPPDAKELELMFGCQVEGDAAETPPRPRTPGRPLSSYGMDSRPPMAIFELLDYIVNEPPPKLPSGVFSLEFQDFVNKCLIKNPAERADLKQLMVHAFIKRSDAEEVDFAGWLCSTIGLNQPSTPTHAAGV

[7] = molecular target: Mitogen-activated protein kinase kinase kinase 4 (Homo sapiens, UniProt Q9Y6R4); assay: Inhibition of MAP3K4 in human HeLa cells lysate at 2 uM pre incubated for 15 mins followed by ATP acyl phosphate probe addition and measured after 10 mins by LC-MS/MS analysis relative to control; type: subcellular; settings: time 25.0 min
Chain of Mitogen-activated protein kinase kinase kinase 4 (Q9Y6R4 whole entry): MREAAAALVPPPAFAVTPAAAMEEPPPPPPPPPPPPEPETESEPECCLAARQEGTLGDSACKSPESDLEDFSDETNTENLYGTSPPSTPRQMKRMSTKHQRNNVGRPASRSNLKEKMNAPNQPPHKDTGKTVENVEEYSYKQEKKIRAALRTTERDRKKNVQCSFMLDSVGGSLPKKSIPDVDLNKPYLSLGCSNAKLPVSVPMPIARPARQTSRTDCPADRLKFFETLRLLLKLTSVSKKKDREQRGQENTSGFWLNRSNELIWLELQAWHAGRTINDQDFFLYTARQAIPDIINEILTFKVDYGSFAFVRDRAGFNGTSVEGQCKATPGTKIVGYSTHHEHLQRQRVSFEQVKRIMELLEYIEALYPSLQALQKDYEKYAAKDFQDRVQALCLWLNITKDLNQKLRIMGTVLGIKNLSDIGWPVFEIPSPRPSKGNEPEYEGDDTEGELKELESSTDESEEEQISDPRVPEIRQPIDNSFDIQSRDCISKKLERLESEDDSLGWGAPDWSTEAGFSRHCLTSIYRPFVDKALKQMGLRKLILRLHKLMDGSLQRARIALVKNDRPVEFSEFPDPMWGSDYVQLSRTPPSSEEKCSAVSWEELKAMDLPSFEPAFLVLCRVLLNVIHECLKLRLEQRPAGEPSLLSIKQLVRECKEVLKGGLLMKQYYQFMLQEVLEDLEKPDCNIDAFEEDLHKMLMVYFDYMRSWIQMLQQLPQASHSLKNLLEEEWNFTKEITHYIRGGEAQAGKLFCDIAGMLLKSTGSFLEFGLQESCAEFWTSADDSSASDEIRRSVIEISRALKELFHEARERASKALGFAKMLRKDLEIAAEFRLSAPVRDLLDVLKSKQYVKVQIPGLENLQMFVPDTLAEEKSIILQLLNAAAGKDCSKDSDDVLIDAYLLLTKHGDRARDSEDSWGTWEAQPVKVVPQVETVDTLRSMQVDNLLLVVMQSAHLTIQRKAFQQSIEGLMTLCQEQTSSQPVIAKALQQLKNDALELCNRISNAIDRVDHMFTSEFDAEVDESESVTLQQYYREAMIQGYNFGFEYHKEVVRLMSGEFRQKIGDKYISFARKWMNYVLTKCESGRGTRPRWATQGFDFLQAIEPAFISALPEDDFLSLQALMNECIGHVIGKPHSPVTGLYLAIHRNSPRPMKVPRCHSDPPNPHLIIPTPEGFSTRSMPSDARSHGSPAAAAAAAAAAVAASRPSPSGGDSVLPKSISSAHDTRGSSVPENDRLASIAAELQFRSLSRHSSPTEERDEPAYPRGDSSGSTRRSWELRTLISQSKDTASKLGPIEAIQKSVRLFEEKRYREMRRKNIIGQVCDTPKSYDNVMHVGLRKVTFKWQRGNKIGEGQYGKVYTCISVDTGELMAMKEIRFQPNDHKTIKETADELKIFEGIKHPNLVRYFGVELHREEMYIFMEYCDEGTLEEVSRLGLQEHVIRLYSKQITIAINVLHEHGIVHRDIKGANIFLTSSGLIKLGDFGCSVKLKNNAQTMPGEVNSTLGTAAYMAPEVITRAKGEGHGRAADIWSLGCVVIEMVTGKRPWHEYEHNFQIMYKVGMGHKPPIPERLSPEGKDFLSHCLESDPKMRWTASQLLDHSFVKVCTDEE

[8] = molecular target: Mitogen-activated protein kinase kinase kinase 11 (Homo sapiens, UniProt Q16584); assay: Inhibition of MLK3 in human HeLa cells lysate at 50 uM pre incubated for 15 mins followed by ATP acyl phosphate probe addition and measured after 10 mins by LC-MS/MS analysis relative to control; type: subcellular; settings: time 25.0 min
Chain of Mitogen-activated protein kinase kinase kinase 11 (Q16584 whole entry, looked up): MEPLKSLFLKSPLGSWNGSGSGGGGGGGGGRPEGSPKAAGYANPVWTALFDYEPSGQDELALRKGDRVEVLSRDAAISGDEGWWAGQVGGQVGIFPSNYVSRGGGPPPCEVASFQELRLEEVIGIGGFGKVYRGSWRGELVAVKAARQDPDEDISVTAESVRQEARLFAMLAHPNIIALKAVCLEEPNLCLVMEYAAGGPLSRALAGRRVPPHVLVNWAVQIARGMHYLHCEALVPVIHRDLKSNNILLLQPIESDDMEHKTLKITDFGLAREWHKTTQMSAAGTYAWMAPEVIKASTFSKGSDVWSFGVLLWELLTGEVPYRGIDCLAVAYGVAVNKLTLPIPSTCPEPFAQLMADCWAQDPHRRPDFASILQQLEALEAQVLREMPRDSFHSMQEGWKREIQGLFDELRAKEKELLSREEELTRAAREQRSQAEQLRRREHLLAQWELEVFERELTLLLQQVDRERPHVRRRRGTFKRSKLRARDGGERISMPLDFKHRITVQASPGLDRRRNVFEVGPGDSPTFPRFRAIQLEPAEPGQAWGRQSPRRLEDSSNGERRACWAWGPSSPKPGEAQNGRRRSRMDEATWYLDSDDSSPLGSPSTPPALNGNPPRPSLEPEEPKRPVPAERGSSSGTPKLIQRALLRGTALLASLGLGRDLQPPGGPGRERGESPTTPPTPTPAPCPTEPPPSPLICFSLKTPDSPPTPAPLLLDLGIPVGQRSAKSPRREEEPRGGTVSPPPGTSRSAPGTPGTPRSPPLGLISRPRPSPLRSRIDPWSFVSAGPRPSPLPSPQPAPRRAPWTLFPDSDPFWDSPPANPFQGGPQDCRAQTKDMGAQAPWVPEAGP

[9] = molecular target: SRSF protein kinase 1 (Homo sapiens, UniProt Q96SB4); assay: Inhibition of SRPK1 in human HeLa cells lysate at 10 uM pre incubated for 15 mins followed by ATP acyl phosphate probe addition and measured after 10 mins by LC-MS/MS analysis relative to control; type: subcellular; settings: time 25.0 min
Chain of SRSF protein kinase 1 (Q96SB4 whole entry): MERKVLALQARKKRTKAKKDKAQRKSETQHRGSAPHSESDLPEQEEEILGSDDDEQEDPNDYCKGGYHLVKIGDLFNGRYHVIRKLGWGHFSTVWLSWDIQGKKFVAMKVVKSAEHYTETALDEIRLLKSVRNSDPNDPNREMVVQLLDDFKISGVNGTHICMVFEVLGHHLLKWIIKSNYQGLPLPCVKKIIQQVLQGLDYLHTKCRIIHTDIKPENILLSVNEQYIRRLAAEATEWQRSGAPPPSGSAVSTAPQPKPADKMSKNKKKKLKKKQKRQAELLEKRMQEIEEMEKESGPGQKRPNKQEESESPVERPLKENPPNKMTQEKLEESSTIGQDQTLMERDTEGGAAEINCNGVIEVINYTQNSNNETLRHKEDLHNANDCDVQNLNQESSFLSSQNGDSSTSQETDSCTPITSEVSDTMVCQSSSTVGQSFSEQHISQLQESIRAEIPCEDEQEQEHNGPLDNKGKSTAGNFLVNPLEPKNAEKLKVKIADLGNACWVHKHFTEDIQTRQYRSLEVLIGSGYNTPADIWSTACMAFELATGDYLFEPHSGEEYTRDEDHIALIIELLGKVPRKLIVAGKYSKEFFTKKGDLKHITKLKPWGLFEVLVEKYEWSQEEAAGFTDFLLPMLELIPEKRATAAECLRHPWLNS

**Q.** `CCOc1cc(N2CCC(O)CC2)ccc1Nc1ncc2c(n1)N(C)c1ccccc1C(=O)N2C` was tested. Which pIC50 [1] did it give?
**A.** < 4.30

**Q.** What about the pIC50 [2] of the same molecule?
**A.** < 4.30

**Q.** What about the Activity [3] of the same molecule?
**A.** Active

**Q.** And the inhibition [4]?
**A.** 46%

**Q.** What about the inhibition [5] of the same molecule?
**A.** 13.5%

**Q.** What about the inhibition [6] of the same molecule?
**A.** 0.6%

**Q.** And the inhibition [7]?
**A.** -8.8%

**Q.** What about the inhibition [8] of the same molecule?
**A.** -7.8%

**Q.** What about the inhibition [9] of the same molecule?
**A.** 1.3%
